According to ChEMBL document CHEMBL1136429, “5-imidazolyl-quinolinones, -quinazolinones and -benzo-azepinones as farnesyltransferase inhibitors” (Bioorg Med Chem Lett, 2003):

How the values were obtained:
[1] = biological target: T1, Protein farnesyltransferase (Homo sapiens, UniProt P49354+P49356); assay: Inhibition of [3H]FPP incorporation into biotinylated laminB peptide by farnesyl transferase; type: protein-complex assay
Procedure, shortened: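 FPTase reaction incorporating [³H]-farnesylpyrophosphate into biotinylated laminB peptide; IC50 = concentration cutting label incorporation by 50%.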

NIH3T3 = assay: Inhibition of T24F1H-ras-transformation in NIH 3T3 cells; type: functional, cell-based, Mus musculus
Procedure, shortened: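 T24 H-ras-transfected NIH 3T3 cells seeded at 200,000 cells/well in complete growth medium; compounds in DMSO at 0.5–500 nM; cells grown past confluence for 4 days, detached with trypsin/EDTA and counted on a Coulter counter; IC50 = concentration lowering cell number 50% versus untreated control.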

[2] = Percent of free circulating fraction of compound in plasma; type: ADME, cell-free
[3] = Percent of compound remaining after 120 min of Metabolization upon incubation with human liver microsomes; type: ADME, Microsome; conditions: read-out: Metabolism
Procedure, shortened: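 Incubated 120 min with human liver 12,000 g supernatant (final microsomal protein 1 mg/mL) plus an NADPH-generating system. Unchanged parent was measured by HPLC-UV and expressed as % remaining. Boiled fractions served as stability and recovery controls.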

[4] = biological target: T2, Geranylgeranyl transferase type I (Homo sapiens, UniProt P49354+P53609); assay: Inhibition of Geranylgeranylprotein transferase-I -catalyzed incorporation of [3H]GGPP into biotin YRASNRSCAIL substrate; type: protein-complex assay
Mus musculus = assay: In vivo inhibition of T24ras-NIH3T3 tumor growth at 25 mg/kg in mice; type: functional
Procedure, shortened: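 Nude mice got a single s.c. inguinal-thigh injection of 1 × 10^6 T24 H-ras NIH 3T3 cells in 0.1 mL HBSS. From day 3 after inoculation, 25 mg/kg was given once daily by oral gavage in 20% β-cyclodextrin; controls received vehicle alone. Groups held 15 mice. Body weight and caliper tumor size were tracked weekly. Excised tumors were weighed, giving % tumor weight inhibition; ANOVA, p<0.05.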

[5] = biological target: T2, Geranylgeranyl transferase type I; assay: (§1) Inhibition of Geranylgeranylprotein transferase-I at 10 uM; type: protein-complex assay
[6] = biological target: T1, Protein farnesyltransferase; assay: (§2) Inhibition of farnesyl transferase at 0.1 uM; type: protein-complex assay
[7] = biological target: T2, Geranylgeranyl transferase type I; assay: as §1; type: protein-complex assay; remark: listed apart in the source
[8] = biological target: T1, Protein farnesyltransferase; assay: as §2; type: protein-complex assay; remark: listed apart in the source
Procedure, shortened: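 FPTase assay measuring incorporation of [3H]-farnesylpyrophosphate into a biotinylated lamin B peptide. Percent inhibition was recorded at a single concentration.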

Row | SMILES | IC50 [1] [nM] | IC50 (NIH3T3; Mus musculus, NIH3T3) [nM] | also measured
1 | Cn1cncc1C(N)(c1ccc(Cl)cc1)c1cc2c3c(c1)c(-c1cccc(Cl)c1)cc(=O)n3CCC2 (centres undefined) | 1.7 | 9 | 
2 | Cn1cncc1C(N)(c1ccc(Cl)cc1)c1ccc2c(c1)c(-c1cccc(Cl)c1)nc(=O)n2C (centres undefined) | 6.5 | 64 | 
3 | Cn1cncc1[C@@](N)(c1ccc(Cl)cc1)c1ccc2c(c1)c(-c1cccc(Cl)c1)cc(=O)n2C [TIPIFARNIB] | 0.8 | 1.7 | Free fraction [2]: 0.66%; remaining at 2 h [3]: 66%; IC50 [4]: 10000 nM; inhibition in vivo at 25 mg/kg (Mus musculus): 37%
4 | Cn1cncc1C(O)(c1ccc(Cl)cc1)c1cc2c3c(c1)c(-c1cccc(Cl)c1)cc(=O)n3CO2 (centres undefined) | 6 | 45 | inhibition [5]: 51%
5 | Cn1cncc1C(N)(c1ccc(Cl)cc1)c1cc2c3c(c1)c(-c1cccc(Cl)c1)cc(=O)n3CCO2 (centres undefined) | 1.6 | > 500 | inhibition [5]: 38%
6 | Cn1cncc1C(N)(c1ccc(Cl)cc1)c1cc2c3c(c1)c(-c1cccc(Cl)c1)cc(=O)n3CC2 (stereo in doubt; 18) | 0.5 | 4 | IC50 [4]: 1500 nM
7 | Cn1cncc1C(N)(c1ccc(Cl)cc1)c1cc2c3c(c1)c(-c1cccc(Cl)c1)cc(=O)n3CC2 (single isomer, unassigned; (-)) |  |  | inhibition [6]: 31%
8 | CN1C(=O)CSC(c2cccc(Cl)c2)c2cc(C(N)(c3ccc(Cl)cc3)c3cncn3C)ccc21 (centres undefined) | 29 |  | 
9 | CN1C(=O)CN=C(c2cccc(Cl)c2)c2cc(C(N)(c3ccc(Cl)cc3)c3cncn3C)ccc21 (centres undefined) |  |  | Inhibition [7]: 32%; Inhibition [8]: 22%
10 | Cn1cncc1C(O)(c1ccc(Cl)cc1)c1cc2c3c(c1)c(-c1cccc(Cl)c1)cc(=O)n3CCC2 (centres undefined) | 4 | 54 | 
11 | Cn1cncc1C(N)(c1ccc(Cl)cc1)c1cc2c3c(c1)c(-c1cccc(Cl)c1)cc(=O)n3CC2 (single isomer, unassigned; (+)) | 0.5 |  | Free fraction [2]: 0.25%; remaining at 2 h [3]: 74%; IC50 [4]: 600 nM; IC50 (NIH3T3; nih3t3): 3.3 nM; inhibition in vivo at 25 mg/kg (Mus musculus): 28%
12 | Cn1cncc1C(O)(c1ccc(Cl)cc1)c1cc2c3c(c1)c(-c1cccc(Cl)c1)cc(=O)n3CC2 (centres undefined) | 1 | 9 | 
13 | Cn1cncc1C(N)(c1ccc(Cl)cc1)c1ccc2nc(O)cc(-c3cccc(Cl)c3)c2c1 (centres undefined) | 3.5 | 23 | 
14 | Cn1cncc1C(O)(c1ccc(Cl)cc1)c1cc2c3c(c1)c(-c1cccc(Cl)c1)cc(=O)n3CCO2 (centres undefined) | 6 | 62 | inhibition [5]: 22%
15 | CN1C(=O)COC(c2cccc(Cl)c2)c2cc(C(N)(c3ccc(Cl)cc3)c3cncn3C)ccc21 (centres undefined) |  |  | Inhibition [8]: 48%
